Source: ChEMBL document CHEMBL1125136, “Quinolone antibacterial agents substituted at the 7-position with spiroamines. Synthesis and structure-activity relationships” (1990)
In brackets after ≈: the same amount, converted by molar mass.

Experiments:
[1] = tested on: Enterobacter cloacae; test: Evaluated for minimum inhibitory concentration against gram-negative bacteria Enterobacter cloacae HA 2646; assay type: functional
[2] = tested on: Escherichia coli; test: Evaluated for minimum concentration needed to produce linear DNA at an intensity relative to oxolinic acid at 10 mg/mL. by gyrase mediated cleavage of DNA in Escherichia coli 560.; assay type: functional; conditions: read-out: MIC
[3] = tested on: Escherichia coli; test: Evaluated for minimum inhibitory concentration against gram-negative bacteria Escherichia coli Vogel; assay type: functional
In short: (§1)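 Broth microdilution MIC by standard technique. Values come from duplicate experiments and are stated as accurate to ±50%.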

[4] = tested on: Klebsiella pneumoniae; test: Evaluated for minimum inhibitory concentration against gram-negative bacteria Klebsiella pneumoniae MGH-2; assay type: functional; in short: as §1
[5] = tested on: Pseudomonas aeruginosa; test: Evaluated for minimum inhibitory concentration against gram-negative bacteria Pseudomonas aeruginosa UI-18; assay type: functional; in short: as §1
[6] = tested on: Pseudomonas; test: Evaluated for minimum inhibitory concentration against gram-negative bacteria Pseudomonas rettgeri H1771; assay type: functional; in short: as §1
[7] = Evaluated for minimum inhibitory concentration against […] bacteria […] SV-1; assay type: functional; in short: as §1
[8] = tested on: Staphylococcus aureus; test: Evaluated for minimum inhibitory concentration against […] bacteria Staphylococcus aureus H228; assay type: functional; in short: as §1
[9] = tested on: Staphylococcus aureus; test: Evaluated for minimum inhibitory concentration against […] bacteria Staphylococcus aureus UC-76; assay type: functional; in short: as §1
[10] = tested on: Streptococcus pyogenes; test: Evaluated for minimum inhibitory concentration against gram-positive bacteria Streptococcus pyogenes C203
[11] = tested on: Enterococcus faecalis; test: Evaluated for minimum inhibitory concentration against gram-positive bacteria Staphylococcus faecalis MGH-2
[12] = tested on: Escherichia coli; test: In vivo protective dose for mouse protection assay in Escherichia coli Vogel after peroral administration; assay type: functional; conditions: po, read-out: PD50
In short: (§2)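 Female Charles River CD-1 mice were given an acute, lethal, systemic infection. A single dose of compound was given at the time of challenge, by the route stated in the line, with 16 animals per dose level. The read-out is the median protective dose (PD50, mg/kg). Per the footnote, values come from 16 animals per test, with a mean variation of ±34%.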

[13] = tested on: Escherichia coli; test: In vivo protective dose was determined in mouse protection assay in Escherichia coli Vogel after subcutaneous administration; assay type: functional; conditions: sc, read-out: PD50; in short: as §2
[14] = tested on: Pseudomonas aeruginosa; test: In vivo protective dose was determined against Pseudomonas aeruginosa UI-18. after peroral administration; assay type: functional; conditions: po, read-out: PD50; in short: as §2
[15] = tested on: Pseudomonas aeruginosa; test: In vivo protective dose was determined against Pseudomonas aeruginosa UI-18. after subcutaneous administration; assay type: functional; conditions: sc, read-out: PD50; in short: as §2
[16] = tested on: Staphylococcus aureus; test: In vivo protective dose was determined against Staphylococcus aureus VC76 after peroral administration; assay type: functional; conditions: po, read-out: PD50; in short: as §2
[17] = tested on: Staphylococcus aureus; test: In vivo protective dose was determined against Staphylococcus aureus VC76. after subcutaneous administration; assay type: functional; conditions: sc, read-out: PD50; in short: as §2
[18] = tested on: Streptococcus pyogenes; test: In vivo protective dose was determined against Streptococcus pyogenes after peroral administration; conditions: po, read-out: PD50
[19] = tested on: Streptococcus pyogenes; test: In vivo protective dose was determined against Streptococcus pyogenes after subcutaneous administration; conditions: sc, read-out: PD50
[20] = tested on: Streptococcus pneumoniae; test: In vivo protective dose was determined against Streptococcus pneumoniae SV-1 after peroral administration; conditions: po, read-out: PD50
[21] = tested on: Streptococcus pneumoniae; test: In vivo protective dose was determined against Streptococcus pneumoniae SV-1 after subcutaneous administration; conditions: sc, read-out: PD50

MIC [1] [µg/mL]	MIC [3] [µg/mL]	MIC [4] [µg/mL]	MIC [5] [µg/mL]	MIC [6] [µg/mL]	MIC [7] [µg/mL]	MIC [8] [µg/mL]	MIC [9] [µg/mL]	MIC [10] [µg/mL]	MIC [11] [µg/mL]	Structure (SMILES)	minimum concentration for gyrase-mediated DNA cleavage [2] [µg/mL]	ED50 [12] [mg/kg]	ED50 [13] [mg/kg]	other results
0.2 (≈ 0.479 µM)	0.1 (≈ 0.24 µM)	0.2 (≈ 0.479 µM)	1.6 (≈ 3.83 µM)	0.4 (≈ 0.958 µM)	0.2 (≈ 0.479 µM)	0.1 (≈ 0.24 µM)	0.025 (≈ 0.0599 µM)	0.2 (≈ 0.479 µM)	0.1 (≈ 0.24 µM)	CCN1CCC2(CCN(c3c(F)cc4c(=O)c(C(=O)O)cn(C5CC5)c4c3F)C2)C1 (stereo not given)	0.5			
0.025 (≈ 0.0716 µM)	0.013 (≈ 0.0372 µM)	0.025 (≈ 0.0716 µM)	0.1 (≈ 0.286 µM)	0.05 (≈ 0.143 µM)	0.05 (≈ 0.143 µM)	0.05 (≈ 0.143 µM)	0.025 (≈ 0.0716 µM)	0.25 (≈ 0.716 µM)	0.05 (≈ 0.143 µM)	NC1CCN(c2c(F)cc3c(=O)c(C(=O)O)cn(C4CC4)c3c2F)C1 (stereo not given)	0.1			
0.2	0.2	0.4	1.6	0.8	1.6	1.6	0.8	1.6	3.1	CCn1cc(C(=O)O)c(=O)c2cc(F)c(N3CCC4(CCCN4)C3)c(F)c21.Cl (stereo not given)	2.5			

Second part, the molecule before the results:

Structure (SMILES)	MIC [1] [µg/mL]	MIC [3] [µg/mL]	MIC [4] [µg/mL]	MIC [5] [µg/mL]	MIC [6] [µg/mL]	MIC [7] [µg/mL]	MIC [8] [µg/mL]	MIC [9] [µg/mL]	MIC [10] [µg/mL]	MIC [11] [µg/mL]	minimum concentration for gyrase-mediated DNA cleavage [2] [µg/mL]	ED50 [12] [mg/kg]	ED50 [13] [mg/kg]	other results
CCn1cc(C(=O)O)c(=O)c2cc(F)c(N3CCC4(CCN(C)C4)C3)cc21 (stereo not given)	0.2 (≈ 0.536 µM)	0.2 (≈ 0.536 µM)	0.8 (≈ 2.14 µM)	3.1 (≈ 8.3 µM)	3.1 (≈ 8.3 µM)	0.4 (≈ 1.07 µM)	0.8 (≈ 2.14 µM)	0.1 (≈ 0.268 µM)	0.4 (≈ 1.07 µM)	0.4 (≈ 1.07 µM)	5			
CC1COc2c(N3CCN(C)CC3)c(F)cc3c(=O)c(C(=O)O)cn1c23 (stereo not given) [OFLOXACIN]	0.1 (≈ 0.277 µM)	0.2 (≈ 0.553 µM)	0.2 (≈ 0.553 µM)	1.6 (≈ 4.43 µM)	0.4 (≈ 1.11 µM)	0.4 (≈ 1.11 µM)	3.1 (≈ 8.58 µM)	0.4 (≈ 1.11 µM)	3.1 (≈ 8.58 µM)	6.3 (≈ 17.4 µM)	6.2			
CC1COc2c(N3CCC4(CCN(C)C4)C3)c(F)c(N)c3c(=O)c(C(=O)O)cn1c23 (stereo not given)	0.4 (≈ 0.96 µM)	0.4 (≈ 0.96 µM)	0.8 (≈ 1.92 µM)	12.5 (≈ 30 µM)	6.3 (≈ 15.1 µM)	0.4 (≈ 0.96 µM)	0.4 (≈ 0.96 µM)	0.1 (≈ 0.24 µM)	0.2 (≈ 0.48 µM)	0.4 (≈ 0.96 µM)	1			
CCn1cc(C(=O)O)c(=O)c2cc(F)c(N3CCC4(CCN(C)C4)C3)c(F)c21 (stereo not given)	0.1 (≈ 0.255 µM)	0.006 (≈ 0.0153 µM)	0.1 (≈ 0.255 µM)	0.8 (≈ 2.04 µM)	0.8 (≈ 2.04 µM)	0.4 (≈ 1.02 µM)	0.1 (≈ 0.255 µM)	0.006 (≈ 0.0153 µM)	0.2 (≈ 0.511 µM)	0.1 (≈ 0.255 µM)	1	8.4	3.4	ED50 [14]: 140 mg/kg; ED50 [15]: 70 mg/kg; ED50 [16]: 9 mg/kg; ED50 [17]: 4 mg/kg; ED50 [18]: 38 mg/kg; ED50 [19]: 27 mg/kg; ED50 [20]: 43 mg/kg; ED50 [21]: 11 mg/kg
CCn1cc(C(=O)O)c(=O)c2cc(F)c(N3CCC(N)C3)c(F)c21 (stereo not given)	0.1 (≈ 0.296 µM)	0.05 (≈ 0.148 µM)	0.2 (≈ 0.593 µM)	0.4 (≈ 1.19 µM)	0.2 (≈ 0.593 µM)	0.4 (≈ 1.19 µM)	0.4 (≈ 1.19 µM)	0.05 (≈ 0.148 µM)	0.4 (≈ 1.19 µM)	0.8 (≈ 2.37 µM)	1			
CCN1CCC2(CCN(c3c(F)cc4c(=O)c(C(=O)O)cn(CC)c4c3F)C2)C1 (stereo not given)	0.4 (≈ 0.987 µM)	0.2 (≈ 0.493 µM)	0.2 (≈ 0.493 µM)	3.1 (≈ 7.65 µM)	1.6 (≈ 3.95 µM)	0.8 (≈ 1.97 µM)	0.2 (≈ 0.493 µM)	0.1 (≈ 0.247 µM)	0.4 (≈ 0.987 µM)	0.2 (≈ 0.493 µM)	5	13	6	ED50 [14]: > 100 mg/kg; ED50 [15]: 180 mg/kg; ED50 [18]: 70 mg/kg; ED50 [19]: 38 mg/kg; ED50 [20]: 68 mg/kg; ED50 [21]: 43 mg/kg
O=C(O)c1cn(C2CC2)c2c(F)c(N3CCC4(CCNC4)C3)c(F)cc2c1=O (stereo not given)	0.2 (≈ 0.514 µM)	0.2 (≈ 0.514 µM)	0.4 (≈ 1.03 µM)	1.6 (≈ 4.11 µM)	0.8 (≈ 2.05 µM)	0.1 (≈ 0.257 µM)	0.2 (≈ 0.514 µM)	0.025 (≈ 0.0642 µM)	0.025 (≈ 0.0642 µM)	0.4 (≈ 1.03 µM)	0.1	> 100	7	
